Experiment [1] has as its system Staphylococcus aureus. As to the kind of experiment: Antibacterial activity against beta-lactamase deficient Staphylococcus aureus COL. In kind it is functional.
Experiment [2] concerns Staphylococcus aureus. As to the kind of experiment: Antibacterial activity against Staphylococcus aureus ATCC 25923. In kind it is functional.
The subject of experiment [3] is Escherichia coli. As to the kind of experiment: Antibacterial activity against Escherichia coli UB1005. In kind it is functional.
Experiment [4] relates to Staphylococcus aureus. As to the kind of experiment: Antibacterial activity against Staphylococcus aureus 887 expressing beta-lactamase. In kind it is functional.
In experiment [5] the test system is Streptococcus pneumoniae. As to the kind of experiment: Antibacterial activity against Streptococcus pneumoniae R6. In kind it is functional.
Experiment [6] relates to Staphylococcus aureus. As to the kind of experiment: Antibacterial activity against Staphylococcus aureus COL expressing beta-lactamase. In kind it is functional.
The nature of experiment [7]: Inhibition of Staphylococcus epidermidis PBP2. Put shortly: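 Enzyme: purified recombinant PBP2' from Staphylococcus epidermidis, used as the inhibition target.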
Experiment [8] has as its system Staphylococcus aureus. As to the kind of experiment: Antibacterial activity against Staphylococcus aureus COL expressing beta-lactamase in presence of Sulbactam. In kind it is functional.

Values after ≈ are worked out from the molar mass of the structure shown. A value given as a limit tells only on which side of the number the result lay.

This note sets out measurements from ChEMBL document CHEMBL1208695, “Propenylamide and propenylsulfonamide cephalosporins as a novel class of anti-MRSA beta-lactams” (Bioorg Med Chem Lett, 2010).

Regarding `O=C(Cc1ccccc1)N[C@@H]1C(=O)N2C(C(=O)O)=C(/C=C/CNS(=O)(=O)c3csc(Cl)c3)CS[C@H]12`, the MIC is 32 µg/mL (≈ 57.8 µM) in experiment [1]; 0.13 µg/mL (≈ 0.235 µM) in experiment [2]; more than 32 µg/mL in experiment [3]; 2 µg/mL (≈ 3.61 µM) in experiment [4]; not above 0.06 µg/mL in experiment [5]; more than 32 µg/mL in experiment [6].
As to `O=C(CSc1ccc2ccccc2c1)N[C@@H]1C(=O)N2C(C(=O)O)=C(/C=C/CNS(=O)(=O)c3ccccc3)CS[C@H]12`, the MIC was 1 µg/mL (≈ 1.68 µM) in experiment [1]; not above 0.06 µg/mL in experiment [2]; more than 32 µg/mL in experiment [3]; 2 µg/mL (≈ 3.36 µM) in experiment [4]; not above 0.06 µg/mL in experiment [5]; 32 µg/mL (≈ 53.7 µM) in experiment [6]. The molecule further gave an IC50 in experiment [7] of 20 µM.
On to `Nc1nc(/C(=N/O)C(=O)N[C@@H]2C(=O)N3C(C(=O)O)=C(/C=C/CNS(=O)(=O)c4cccnc4)CS[C@H]23)c(Cl)s1`, for which the MIC in experiment [1] was 16 µg/mL (≈ 26.7 µM); in experiment [2], 2 µg/mL (≈ 3.33 µM); in experiment [3], 16 µg/mL (≈ 26.7 µM); in experiment [4], 4 µg/mL (≈ 6.67 µM); in experiment [5] it was not above 0.06 µg/mL; in experiment [6], 32 µg/mL (≈ 53.3 µM). The molecule further had an IC50 in experiment [7] of 12 µM.
As for `O=C(Cc1ccccc1)N[C@@H]1C(=O)N2C(C(=O)O)=C(/C=C/CNS(=O)(=O)c3ccccc3)CS[C@H]12`, the MIC in experiment [1] is more than 32 µg/mL; in experiment [2], 0.5 µg/mL (≈ 0.974 µM); in experiment [3], more than 32 µg/mL; in experiment [4] it was 16 µg/mL (≈ 31.2 µM); in experiment [5] it was 0.13 µg/mL (≈ 0.253 µM); in experiment [6], more than 32 µg/mL.
Take `CO/N=C(\C(=O)N[C@@H]1C(=O)N2C(C(=O)O)=C(/C=C/CNC(=O)C3CCCN3C)CS[C@H]12)c1csc(N)n1` (stereo partly specified): the MIC in experiment [1] is more than 32 µg/mL; in experiment [2], 2 µg/mL (≈ 3.64 µM); in experiment [3], 1 µg/mL (≈ 1.82 µM); in experiment [4], 8 µg/mL (≈ 14.6 µM); in experiment [5] it was not above 0.06 µg/mL; in experiment [6] it was more than 32 µg/mL. This molecule also yielded an IC50 in experiment [7] of more than 500 µM.
Turning to `CN1CCCC1C(=O)NC/C=C/C1=C(C(=O)O)N2C(=O)[C@@H](NC(=O)Cc3ccccc3)[C@H]2SC1` (stereo partly specified), the minimum inhibitory concentration (MIC) in experiment [1] is more than 32 µg/mL; in experiment [2], 0.25 µg/mL (≈ 0.516 µM); in experiment [3], more than 32 µg/mL; in experiment [4], 8 µg/mL (≈ 16.5 µM); in experiment [5], not above 0.06 µg/mL; in experiment [6], more than 32 µg/mL.
Turning to `CN(C)CC(=O)NC/C=C/C1=C(C(=O)O)N2C(=O)[C@@H](NC(=O)CSc3ccc4ccccc4c3)[C@H]2SC1`, the MIC in experiment [1] is 4 µg/mL (≈ 7.4 µM); in experiment [2], not above 0.06 µg/mL; in experiment [3], more than 32 µg/mL; in experiment [4], 1 µg/mL (≈ 1.85 µM); in experiment [5] it was not above 0.06 µg/mL; in experiment [6] it was 32 µg/mL (≈ 59.2 µM). The MIC in experiment [8] was 4 µg/mL. For the same molecule, the IC50 in experiment [7] amounted to 50 µM.
`O=C(CSc1ccc2ccccc2c1)N[C@@H]1C(=O)N2C(C(=O)O)=C(/C=C/CNC(=O)c3cccnc3)CS[C@H]12`: the minimum inhibitory concentration (MIC) in experiment [1] is 4 µg/mL (≈ 7.13 µM); in experiment [2], 0.13 µg/mL (≈ 0.232 µM); in experiment [3], more than 32 µg/mL; in experiment [4] it was 1 µg/mL (≈ 1.78 µM); in experiment [5], not above 0.06 µg/mL; in experiment [6] it was more than 32 µg/mL. In experiment [8], the minimum inhibitory concentration (MIC) turned out to be 1 µg/mL. The IC50 in experiment [7] was 31 µM.
Regarding `CN1CCCC1C(=O)NC/C=C/C1=C(C(=O)O)N2C(=O)[C@@H](NC(=O)CSc3ccc4ccccc4c3)[C@H]2SC1` (stereo partly specified), the MIC in experiment [1] is 4 µg/mL (≈ 7.06 µM); in experiment [2], 0.13 µg/mL (≈ 0.229 µM); in experiment [3], more than 32 µg/mL; in experiment [4], 1 µg/mL (≈ 1.76 µM); in experiment [5] it was 0.13 µg/mL (≈ 0.229 µM); in experiment [6], more than 32 µg/mL. For the same molecule, in experiment [8], the MIC was found to be 1 µg/mL.
`CO/N=C(\C(=O)N[C@@H]1C(=O)N2C(C(=O)O)=C(/C=C/CNC(=O)c3cccnc3)CS[C@H]12)c1csc(N)n1`: the MIC in experiment [1] is more than 32 µg/mL; in experiment [2], 4 µg/mL (≈ 7.36 µM); in experiment [3], 0.25 µg/mL (≈ 0.46 µM); in experiment [4] it was 8 µg/mL (≈ 14.7 µM); in experiment [5], not above 0.06 µg/mL; in experiment [6] it was more than 32 µg/mL. Also, in experiment [7], the IC50 is more than 500 µM.
Turning to `Nc1nc(/C(=N/O)C(=O)N[C@@H]2C(=O)N3C(C(=O)O)=C(/C=C/CNS(=O)(=O)c4ccccc4)CS[C@H]23)c(Cl)s1`, the MIC is 8 µg/mL (≈ 13.4 µM) in experiment [1]; 0.5 µg/mL (≈ 0.835 µM) in experiment [2]; more than 32 µg/mL in experiment [3]; 1 µg/mL (≈ 1.67 µM) in experiment [4]; 0.25 µg/mL (≈ 0.417 µM) in experiment [5]; 16 µg/mL (≈ 26.7 µM) in experiment [6]. For the same molecule, the IC50 in experiment [7] stood at 6 µM.
Consider `CO/N=C(\C(=O)N[C@@H]1C(=O)N2C(C(=O)O)=C(/C=C/CNS(=O)(=O)c3cccnc3)CS[C@H]12)c1csc(N)n1`, for which the MIC in experiment [1] is more than 32 µg/mL; in experiment [2], 1 µg/mL (≈ 1.73 µM); in experiment [3], 1 µg/mL (≈ 1.73 µM); in experiment [4], 2 µg/mL (≈ 3.45 µM); in experiment [5], not above 0.06 µg/mL; in experiment [6] it was more than 32 µg/mL. Besides, in experiment [7], inhibition was half-maximal at 235 µM (IC50).
For `O=C(Cc1ccccc1)N[C@@H]1C(=O)N2C(C(=O)O)=C(/C=C/CNC(=O)c3cccnc3)CS[C@H]12`, the MIC is more than 32 µg/mL in experiment [1]; not above 0.06 µg/mL in experiment [2]; more than 32 µg/mL in experiment [3]; not above 0.06 µg/mL in experiment [5]; more than 32 µg/mL in experiment [6].
As for `CC1(C)S[C@@H]2[C@H](NC(=O)[C@H](N)c3ccc(O)cc3)C(=O)N2[C@H]1C(=O)O` [AMOXICILLIN], the MIC in experiment [1] was 32 µg/mL (≈ 87.6 µM); in experiment [2], 0.25 µg/mL (≈ 0.684 µM); in experiment [3] it was 8 µg/mL (≈ 21.9 µM); in experiment [4] it was 32 µg/mL (≈ 87.6 µM); in experiment [5] it was not above 0.06 µg/mL; in experiment [6], more than 32 µg/mL.
In the case of `O=C(CSc1ccc2ccccc2c1)N[C@@H]1C(=O)N2C(C(=O)O)=C(/C=C/CNS(=O)(=O)c3csc(Cl)c3)CS[C@H]12`, the MIC was 1 µg/mL (≈ 1.57 µM) in experiment [1]; not above 0.06 µg/mL in experiment [2]; more than 32 µg/mL in experiment [3]; 0.5 µg/mL (≈ 0.786 µM) in experiment [4]; not above 0.06 µg/mL in experiment [5]; 16 µg/mL (≈ 25.1 µM) in experiment [6]. Besides, in experiment [8], the MIC came to 1 µg/mL. In experiment [7], this molecule returned an IC50 of 2 µM.
`O=C(CSc1ccc2ccccc2c1)N[C@@H]1C(=O)N2C(C(=O)O)=C(/C=C/CNC(=O)C3CC3)CS[C@H]12`: the MIC in experiment [1] is 1 µg/mL (≈ 1.91 µM); in experiment [2] it was not above 0.06 µg/mL; in experiment [3] it was more than 32 µg/mL; in experiment [4] it was 0.5 µg/mL (≈ 0.955 µM); in experiment [5], not above 0.06 µg/mL; in experiment [6], 16 µg/mL (≈ 30.6 µM).
As to `CCS(=O)(=O)NC/C=C/C1=C(C(=O)O)N2C(=O)[C@@H](NC(=O)CSc3ccc4ccccc4c3)[C@H]2SC1`, the MIC is 8 µg/mL (≈ 14.6 µM) in experiment [1]; not above 0.06 µg/mL in experiment [2]; more than 32 µg/mL in experiment [3]; 2 µg/mL (≈ 3.65 µM) in experiment [4]; not above 0.06 µg/mL in experiment [5]; more than 32 µg/mL in experiment [6]. This molecule also had an IC50 in experiment [7] of 22 µM.
For `CC(=O)OCC1=C(C(=O)O)N2C(=O)[C@@H](NC(=O)Cc3cccs3)[C@H]2SC1` [CEPHALOTHIN], the MIC in experiment [1] is more than 32 µg/mL; in experiment [2], 0.25 µg/mL (≈ 0.631 µM); in experiment [3], 8 µg/mL (≈ 20.2 µM); in experiment [4], 0.5 µg/mL (≈ 1.26 µM); in experiment [5] it was 0.125 µg/mL (≈ 0.315 µM); in experiment [6] it was more than 32 µg/mL.

In general, MIC refers to the least concentration at which growth counts as inhibited. Usually IC50 stands for the point on the concentration scale where inhibition reaches its midpoint.
